# Test results as given in ChEMBL document CHEMBL4145676, “Mathematical and Structural Characterization of Strong Nonadditive Structure-Activity Relationship Caused by Protein Conformational Changes” (J Med Chem, 2018).
# Experiment: Inhibition of GST tagged PDE2 (unknown origin) assessed as reduction in FAM-cAMP hydrolysis pre-incubated for 5 mins before FAM-cAMP addition and measured after 30 mins by IMAP assay
# Design: species or system Homo sapiens
# How it was run: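 Compound added from 1 mM DMSO stock, 5 min at rt. FAM-cAMP then added at 200 nM final, 30 min at rt. Stopped with IMAP Tb binding reagent, 1 h at rt. Plate reader read-out gives pIC50, run in quadruplicate.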
row,pIC50,Compound
1,9.52,Cc1nc2ccc(C(=O)NCC(C)C)cc2n2c(-c3ccccc3Cl)nnc12
2,9.77,Cc1nc2ccc(C(=O)NC34CC5CC(CC(C5)C3)C4)cc2n2c(-c3ccccc3Cl)nnc12
3,7.58,Cc1nc2ccc(C(=O)NC34CC5CC(CC(C5)C3)C4)cc2n2c(-c3cc(OC(C)(C)C)ccc3Cl)nnc12
4,7.94,Cc1nc2ccc(C(=O)NC34CC5CC(CC(C5)C3)C4)cc2n2c(-c3cc(OC(C)C)ccc3Cl)nnc12
5,9.58,Cc1nc2ccc(C(=O)NC34CC5CC(CC(C5)C3)C4)cc2n2c(-c3cc(F)ccc3Cl)nnc12
6,9.47,Cc1nc2ccc(C(=O)NC(C)(C)C)cc2n2c(-c3ccccc3Cl)nnc12
7,8.55,CNC(=O)c1ccc2nc(C)c3nnc(-c4ccccc4Cl)n3c2c1
8,8.74,CNC(=O)c1ccc2nc(C)c3nnc(-c4cc(OC)ccc4Cl)n3c2c1
9,8.69,CNC(=O)c1ccc2nc(C)c3nnc(-c4cc(F)ccc4Cl)n3c2c1
10,7.74,Cc1nc2ccc(C(=O)NC34CC5CC(CC(C5)C3)C4)cc2n2c(-c3cc(OCC(C)C)ccc3Cl)nnc12
11,9.49,COc1ccc(Cl)c(-c2nnc3c(C)nc4ccc(C(=O)NC56CC7CC(CC(C7)C5)C6)cc4n23)c1
12,9.57,Cc1nc2ccc(C(=O)NC(C)C)cc2n2c(-c3ccccc3Cl)nnc12

# The remaining lines, values behind:
row,Compound,pIC50
1,Cc1nc2ccc(C(=O)NCC(C)C)cc2n2c(-c3cc(OC(C)(C)C)ccc3Cl)nnc12,8.88
2,Cc1nc2ccc(C(=O)NCC(C)C)cc2n2c(-c3cc(OC(C)C)ccc3Cl)nnc12,8.93
3,Cc1nc2ccc(C(=O)NCC(C)C)cc2n2c(-c3cc(OCC(C)C)ccc3Cl)nnc12,9.29
4,Cc1nc2ccc(C(=O)NC(C)C)cc2n2c(-c3cc(OCC(C)C)ccc3Cl)nnc12,9.46
5,Cc1nc2ccc(C(=O)NC(C)C)cc2n2c(-c3cc(F)ccc3Cl)nnc12,9.17
6,COc1ccc(Cl)c(-c2nnc3c(C)nc4ccc(C(=O)NCC(C)C)cc4n23)c1,9.42
7,COc1ccc(Cl)c(-c2nnc3c(C)nc4ccc(C(=O)NC(C)C)cc4n23)c1,8.96
8,Cc1nc2ccc(C(=O)NC(C)C)cc2n2c(-c3cc(OC(C)(C)C)ccc3Cl)nnc12,9.1
9,CNC(=O)c1ccc2nc(C)c3nnc(-c4cc(OC(C)(C)C)ccc4Cl)n3c2c1,9.16
10,Cc1nc2ccc(C(=O)NC(C)C)cc2n2c(-c3cc(OC(C)C)ccc3Cl)nnc12,8.99
11,CNC(=O)c1ccc2nc(C)c3nnc(-c4cc(OC(C)C)ccc4Cl)n3c2c1,9.16
12,CNC(=O)c1ccc2nc(C)c3nnc(-c4cc(OCC(C)C)ccc4Cl)n3c2c1,9.61
13,Cc1nc2ccc(C(=O)NCC(C)C)cc2n2c(-c3cc(F)ccc3Cl)nnc12,9.37
14,Cc1nc2ccc(C(=O)NC(C)(C)C)cc2n2c(-c3cc(OCC(C)C)ccc3Cl)nnc12,8.75
15,COc1ccc(Cl)c(-c2nnc3c(C)nc4ccc(C(=O)NC(C)(C)C)cc4n23)c1,9
16,Cc1nc2ccc(C(=O)NC(C)(C)C)cc2n2c(-c3cc(OC(C)C)ccc3Cl)nnc12,8.3
17,Cc1nc2ccc(C(=O)NC(C)(C)C)cc2n2c(-c3cc(F)ccc3Cl)nnc12,9.3
18,Cc1nc2ccc(C(=O)NC(C)(C)C)cc2n2c(-c3cc(OC(C)(C)C)ccc3Cl)nnc12,8.35
